The source of these data is PubChem BioAssay AID624097 (The Scripps Research Institute Molecular Screening Center, 2012).

“And” between values parts separate entries of the source, which are not always exact repeats. Identical values can stand only once. The source made the active and inactive calls.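 The calls were made as follows: active = lowest compound dose that cuts the imipenem minimum inhibitory concentration fourfold is 10 µM or below; inactive = that dose above 10 µM or never reached.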

The subject of assay [1] is E. coli BL21 IMP-1, imipenem synergy, OD590, 18 h. The experiment in a line: imipenem potentiation in IMP-1-expressing E. coli, late-stage follow-up, VIM-2 MBL inhibitor project, E. coli BL21, powder samples (AID 624097). In a few lines: (§1)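 Material: E. coli BL21 carrying IMP-1; dosing: two-fold compound × imipenem checkerboard; timing: bacterial growth at least 18 h, 37 °C, aerobic; measured by: turbidity by absorbance at 590 nm, MIC per CLSI; also added: imipenem in two-fold dilution series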

Assay in assay [2]: as above
To be noted: E. coli BL21 IMP-1, imipenem synergy, OD590, 18 h; measured here: max imipenem fold potentiation; stronger effect = higher value. The procedure, abridged:
as §1

`O=C(CN1C(=O)/C(=C/c2c(Cl)ccc(Cl)c2Cl)SC1=S)NCc1ccccn1`: the minimum inhibitory concentration (MIC) (usually the lowest concentration that inhibits growth of the organism) in assay [1] is 0.781 µM.
Regarding `CN1CCN(NC(=O)CN2C(=O)/C(=C/c3c(Cl)cccc3Cl)SC2=S)CC1`, the MIC in assay [1] was 25 µM (inactive) and 3.12 µM.
Turning to `CN1CCN(NC(=O)CN2C(=O)/C(=C/c3c(Cl)ccc(Cl)c3Cl)SC2=S)CC1`, the minimum inhibitory concentration (MIC) in assay [1] is 0.781 µM and 1.56 µM.
As to `O=C(CN1C(=O)/C(=C/c2c(Cl)ccc(Cl)c2Cl)SC1=S)NN1CCNCC1`, the MIC in assay [1] is 25 µM (inactive).
`CN1CCN(C(=O)CN2C(=O)/C(=C/c3c(Cl)ccc(Cl)c3Cl)SC2=S)CC1`: in assay [1], the minimal inhibitory concentration (MIC) is 0.781 µM. Besides, the fold potentiation in assay [2] amounted to 8.
Consider `CC(C)(C)OC(=O)N1CCN(NC(=O)CN2C(=O)/C(=C/c3c(Cl)ccc(Cl)c3Cl)SC2=S)CC1`, for which the MIC in assay [1] is 3.12 µM.
